Results of several laboratories.
Protocols differ between the studies behind these lines.
Dihydrofolate reductase: Dihydrofolate reductase (Mycobacterium avium, UniProt O30463)
Ephx2: Bifunctional epoxide hydrolase 2 (Ephx2, Rattus norvegicus, UniProt P80299)

`O=C(C=Cc1ccccc1)Nc1cc(-c2ccnc(N3CCC(O)CC3)c2)ccn1` has a Kd of 1280 nM (Estrogen receptor (ESR1, Homo sapiens, UniProt P03372); binding; SPR).
`CCCOc1nc(N)nc(N)c1OCCCOc1ccccc1CCC(=O)O` has an IC50 of greater than 5000 nM (Dihydrofolate reductase; enzyme activity; inhibitor).
For `O=C1CC[C@H](N2Cc3cc(N4CCN(CC5CCN(c6ccc([C@@H]7c8ccc(O)cc8CC[C@@H]7c7ccccc7)cc6)CC5)CC4)ccc3C2=O)C(=O)N1`, the IC50 was 83 nM (Glucocorticoid receptor (NR3C1, Homo sapiens, UniProt P04150); ligand displacement; radioligand).
The IC50 of `O=C(Nc1ccc(-c2ccc3cccnc3c2)cc1)C1CCN(S(=O)(=O)c2ccccc2Cl)CC1` is reported as 8.1 nM (Ephx2; enzyme activity; inhibitor; fluorescence).
With `O=c1cc(-c2ccc(O)cc2)oc2c([C@@H]3OC[C@H](O)[C@H](O)[C@H]3O)c(O)c([C@@H]3O[C@H](CO)[C@@H](O)[C@H](O)[C@H]3O)c(O)c12` the IC50 was 157000 nM (Calcium/calmodulin-dependent protein kinase type II subunit beta (CAMK2B, Homo sapiens, UniProt Q13554); enzyme activity; inhibitor).
The IC50 of `CC[C@H](NC(=O)[C@H](CS(=O)(=O)CC1CC1)N[C@@H](c1ccc(F)cc1)C(F)(F)F)C(=O)C(=O)NC1CC1` is reported as 18000 nM (Dipeptidyl peptidase 1 (Ctsc, Mus musculus, UniProt P97821); enzyme activity; inhibitor; fluorescence).
The IC50 of `Nc1nc(N)c(OCCCOc2ccccc2CCC(=O)O)c(-c2ccc(C(F)(F)F)cc2)n1` is reported as 67 nM (Dihydrofolate reductase; enzyme activity; inhibitor).
With `CN1Cc2c(N)cccc2C(=O)N1C1CCC(=O)NC1=O` (stereo not shown) the DC50 was 67.2 nM (Cereblon/Ikaros (Homo sapiens, UniProt Q13422+Q96SW2); protein level; degrader; luciferase).
With `O=C(Nc1ccc(-c2ccnc3ccccc23)cc1)C1CCN(S(=O)(=O)c2ccccc2Cl)CC1` the IC50 was 0.7 nM (Ephx2; enzyme activity; inhibitor; fluorescence).
`Cc1cc([C@@H](C)Nc2ccccc2C(=O)O)c2nc(N3CCC(F)(F)CC3)c(C#N)c(=O)n2c1` has an IC50 of greater than 10000 nM (Phosphatidylinositol 3-kinase catalytic subunit type 3 (PIK3C3, Homo sapiens, UniProt Q8NEB9); enzyme activity; inhibitor; ADP detection).
